Measurements reported in ChEMBL document CHEMBL3259528, “Exploring 5-nitrofuran derivatives against nosocomial pathogens: synthesis, antimicrobial activity and chemometric analysis” (2014).
In brackets after ≈: the same amount, converted by molar mass. Activity calls are given as the source filed them. The rule behind the calls is not given here.

Experiments:
Staphylococcus aureus [1] = experiment: Antimicrobial activity against multidrug-resistant Staphylococcus aureus VISA3 […] by two-fold broth microdilution method; assay type: functional
Serratia marcescens [2] = experiment: Antimicrobial activity against Serratia marcescens ATCC 14576 at 128 uM after 24 to 48 hrs by two-fold broth microdilution method; assay type: functional, organism-based
In short: (§1)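 Antibacterial microdilution in CAMH, inoculum 0.5 McFarland diluted in saline/CAMH, 35 °C for 18 h, with further reads at 24 and 48 h. Activity is scored at the maximum tested concentration, 128 µM. Triplicate.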

Escherichia coli [3] = experiment: Antimicrobial activity against Escherichia coli ATCC 25922 at 128 uM after 24 to 48 hrs by two-fold broth microdilution method; assay type: functional, organism-based; in short: as §1
Klebsiella pneumoniae = experiment: Antimicrobial activity against Klebsiella pneumoniae ATCC 700603 at 128 uM after 24 to 48 hrs by two-fold broth microdilution method; assay type: functional, organism-based; in short: as §1
Enterobacter cloacae [4] = experiment: Antimicrobial activity against Enterobacter cloacae ATCC 23355 at 128 uM after 24 to 48 hrs by two-fold broth microdilution method; assay type: functional, organism-based; in short: as §1
Staphylococcus aureus [5] = experiment: Antimicrobial activity against Staphylococcus aureus ATCC 29213 after 18 hrs by modified broth microdilution method; assay type: functional
In short: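 PGI90, the concentration giving 90% growth inhibition, fitted with an exponential growth curve from at least seven concentrations of the MIC assay. Inhibition % = [(Ac − Ap)/Ac] × 100 from A620 of drug-free control versus drug-treated culture. Checked by a modified broth microdilution (Phase 2).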

Candida albicans [6] = experiment: Antimicrobial activity against Candida albicans ATCC 537Y at 64 uM after 48 hrs by two-fold broth microdilution method; assay type: functional, organism-based
In short: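 Single top concentration of the antifungal microdilution: RPMI 1640, inoculum 0.5 McFarland diluted in saline/RPMI, 35 °C for 48 h. Activity is judged at the highest tested level, 64 µM. Run in triplicate.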

Staphylococcus aureus [7] = experiment: Antimicrobial activity against Staphylococcus aureus ATCC 29213 after 24 to 48 hrs by two-fold broth microdilution method; assay type: functional
Escherichia coli [8] = experiment: Antimicrobial activity against Escherichia coli ATCC 25922 after 24 to 48 hrs by two-fold broth microdilution method; assay type: functional
Candida albicans [9] = experiment: Antimicrobial activity against Candida albicans ATCC 537Y after 48 hrs by two-fold broth microdilution method; assay type: functional
In short: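 Two-fold serial dilutions in RPMI 1640 per CLSI M27-A2. Stocks in DMSO/RPMI 1:20 v/v. Test range 1.0–64 µM. Inoculum set to 0.5 McFarland, then diluted in saline and RPMI 1640. Plates held at 35 °C for 48 h. MIC is the lowest concentration giving prominent growth reduction. Run in triplicate.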

Serratia marcescens [10] = experiment: Antimicrobial activity against Serratia marcescens ATCC 14576 after 24 to 48 hrs by two-fold broth microdilution method; assay type: functional
Enterococcus faecalis [11] = experiment: Antimicrobial activity against Enterococcus faecalis ATCC 29212 after 24 to 48 hrs by two-fold broth microdilution method; assay type: functional
Enterococcus faecalis [12] = experiment: Antimicrobial activity against Enterococcus faecalis ATCC 29212 at 128 uM after 24 to 48 hrs by two-fold broth microdilution method; assay type: functional, organism-based; in short: as §1
Enterobacter cloacae [13] = experiment: Antimicrobial activity against Enterobacter cloacae ATCC 23355 after 24 to 48 hrs by two-fold broth microdilution method; assay type: functional

Structure (SMILES) | MIC (Staphylococcus aureus [1]) [µM] | Activity (Serratia marcescens [2]) | Activity (Escherichia coli [3]) | Activity (Klebsiella pneumoniae) | Activity (Enterobacter cloacae [4]) | log(1/MIC>90) (Staphylococcus aureus [5]) | Activity (Candida albicans [6]) | MIC (Staphylococcus aureus [7]) [µM] | MIC90 (Staphylococcus aureus [7]) [µM] | MIC (Escherichia coli [8]) [µM] | MIC90 (Escherichia coli [8]) [µM] | MIC (Candida albicans [9]) [µM] | MIC90 (Candida albicans [9]) [µM] | MIC (Serratia marcescens [10]) [µM] | MIC90 (Serratia marcescens [10]) [µM] | MIC (Enterococcus faecalis [11]) [µM] | MIC90 (Enterococcus faecalis [11]) [µM] | Activity (Enterococcus faecalis [12]) | MIC (Enterobacter cloacae [13]) [µM] | MIC90 (Enterobacter cloacae [13]) [µM]
CC(=O)N1N=C(c2ccc(Br)cc2)OC1c1ccc([N+](=O)[O-])o1 (stereo not drawn) | 8 (≈ 3.04 µg/mL) | inactive | inactive | inactive | inactive | 5.29 | inactive | 4 (≈ 1.52 µg/mL) | 5.13 (≈ 1.95 µg/mL) | – | – | – | – | – | – | – | – | – | – | –
O=C(N/N=C/c1ccc([N+](=O)[O-])o1)c1ccc(F)cc1 | – | – | – | inactive | inactive | 5.18 | – | 2 (≈ 0.554 µg/mL) | 6.64 (≈ 1.84 µg/mL) | 32 (≈ 8.87 µg/mL) | 44.1 (≈ 12.2 µg/mL) | 32 (≈ 8.87 µg/mL) | 57 (≈ 15.8 µg/mL) | 64 (≈ 17.7 µg/mL) | 104 (≈ 28.9 µg/mL) | 64 (≈ 17.7 µg/mL) | 71.2 (≈ 19.7 µg/mL) | – | – | –
CC(=O)N1N=C(c2ccc(Cl)c(Cl)c2)OC1c1ccc([N+](=O)[O-])o1 (stereo not drawn) | 4 (≈ 1.48 µg/mL) | inactive | inactive | inactive | inactive | 5.33 | inactive | 4 (≈ 1.48 µg/mL) | 4.63 (≈ 1.71 µg/mL) | – | – | – | – | – | – | – | – | – | – | –
CCCCOc1ccc(C(=O)N/N=C/c2ccc([N+](=O)[O-])o2)cc1 | – | inactive | inactive | inactive | inactive | 5.38 | inactive | 2 (≈ 0.663 µg/mL) | 4.14 (≈ 1.37 µg/mL) | – | – | – | – | – | – | 16 (≈ 5.3 µg/mL) | 24.1 (≈ 7.97 µg/mL) | – | – | –
CN(C)c1ccc(C(=O)N/N=C/c2ccc([N+](=O)[O-])o2)cc1 | – | inactive | – | inactive | inactive | 5.11 | inactive | 4 (≈ 1.21 µg/mL) | 7.7 (≈ 2.33 µg/mL) | 32 (≈ 9.67 µg/mL) | 55 (≈ 16.6 µg/mL) | – | – | – | – | – | – | inactive | – | –
CCCCc1ccc(C(=O)N/N=C/c2ccc([N+](=O)[O-])o2)cc1 | 2 (≈ 0.631 µg/mL) | inactive | inactive | inactive | inactive | 5.74 | inactive | 2 (≈ 0.631 µg/mL) | 1.8 (≈ 0.568 µg/mL) | – | – | – | – | – | – | 32 (≈ 10.1 µg/mL) | 55.9 (≈ 17.6 µg/mL) | – | – | –
CC(=O)N1N=C(c2ccc(Cl)cc2)OC1c1ccc([N+](=O)[O-])o1 (stereo not drawn) | 4 (≈ 1.34 µg/mL) | inactive | – | inactive | inactive | 5.26 | inactive | 4 (≈ 1.34 µg/mL) | 5.45 (≈ 1.83 µg/mL) | 64 (≈ 21.5 µg/mL) | 88.7 (≈ 29.8 µg/mL) | – | – | – | – | – | – | – | – | –
O=C(N/N=C/c1ccc([N+](=O)[O-])o1)c1ccc(O)cc1 [NIFUROXAZIDE] | 8 (≈ 2.2 µg/mL) | inactive | – | inactive | – | 5.05 | inactive | 4 (≈ 1.1 µg/mL) | 8.87 (≈ 2.44 µg/mL) | 32 (≈ 8.81 µg/mL) | 42 (≈ 11.6 µg/mL) | – | – | – | – | 8 (≈ 2.2 µg/mL) | 10.6 (≈ 2.93 µg/mL) | – | 32 (≈ 8.81 µg/mL) | 31.2 (≈ 8.59 µg/mL)
CC(=O)N1N=C(c2ccc([N+](=O)[O-])cc2)OC1c1ccc([N+](=O)[O-])o1 (stereo not drawn) | – | – | – | inactive | inactive | 5.14 | – | 4 (≈ 1.39 µg/mL) | 5.78 (≈ 2 µg/mL) | 32 (≈ 11.1 µg/mL) | 54.6 (≈ 18.9 µg/mL) | 32 (≈ 11.1 µg/mL) | 44.6 (≈ 15.4 µg/mL) | 64 (≈ 22.2 µg/mL) | 90.5 (≈ 31.3 µg/mL) | 32 (≈ 11.1 µg/mL) | 57.3 (≈ 19.8 µg/mL) | – | – | –
CC(=O)N1N=C(c2ccc(Cl)cc2Cl)OC1c1ccc([N+](=O)[O-])o1 (stereo not drawn) | – | – | – | inactive | inactive | 5.21 | – | 4 (≈ 1.48 µg/mL) | 6.12 (≈ 2.27 µg/mL) | 64 (≈ 23.7 µg/mL) | 86.1 (≈ 31.9 µg/mL) | 32 (≈ 11.8 µg/mL) | 42.2 (≈ 15.6 µg/mL) | 64 (≈ 23.7 µg/mL) | 85.7 (≈ 31.7 µg/mL) | 32 (≈ 11.8 µg/mL) | 31.7 (≈ 11.7 µg/mL) | – | – | –
Nc1ccc(C(=O)N/N=C/c2ccc([N+](=O)[O-])o2)cc1 | – | inactive | – | inactive | – | 5.32 | inactive | 2 (≈ 0.548 µg/mL) | 4.77 (≈ 1.31 µg/mL) | 8 (≈ 2.19 µg/mL) | 15.9 (≈ 4.36 µg/mL) | – | – | – | – | 4 (≈ 1.1 µg/mL) | 5.63 (≈ 1.54 µg/mL) | – | 4 (≈ 1.1 µg/mL) | 6.8 (≈ 1.86 µg/mL)
